aDG glyco act: increases alpha dystroglycan glycosylation | Pro5-aDG cells, alpha-DG glycosylation AlphaScreen (IIH6); 0% Pro5, 100% B10-LARGE cell signal | activation, % at 10 µM | hit rate 0.22% among 360,000;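 active = activation of at least 8% versus controls, or a plate z-score of at least 8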;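 also: Pro5 are CHO cells carrying HIG-tagged alpha-DG that lacks glycosylation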
H9c2 TAG inh: triacylglycerol accumulation inhibition. H9c2 cells, Nile Red lipid (TAG) fluorescence; cells loaded with 200 µM oleic acid. hit rate 0.66% among 230,000. AID 651582. inhibition, % at 12.5 µM;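 active = pattern-corrected inhibition of lipid staining of at least 50% with the nuclear-stain viability signal not falling by more than 50%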
MC4R barr agon: agonists of human melanocortin 4 receptor (MC4R) beta-arrestin; activation, % at 8.9 µM; U2OS MC4R beta-arrestin complementation, luminescence; percent of melanotan II response, DMSO zero; hit rate 0.98% among 360,000; P32245;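 active = activation above a per-plate cutoff, the mean activation of sample wells on that plate plus 3 SD, cut at about 8% in these data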
Target sequence (P32245 whole entry, looked up): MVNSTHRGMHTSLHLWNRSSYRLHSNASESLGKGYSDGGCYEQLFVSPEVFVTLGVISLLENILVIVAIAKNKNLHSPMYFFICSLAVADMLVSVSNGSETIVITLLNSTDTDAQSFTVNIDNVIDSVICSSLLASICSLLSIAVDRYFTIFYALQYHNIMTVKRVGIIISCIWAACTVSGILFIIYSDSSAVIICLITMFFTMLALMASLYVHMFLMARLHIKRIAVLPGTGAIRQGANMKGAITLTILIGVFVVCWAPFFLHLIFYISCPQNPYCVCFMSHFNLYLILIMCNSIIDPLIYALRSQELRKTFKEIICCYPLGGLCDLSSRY
MC4R antagonist: antagonists of human melanocortin 4 receptor (MC4R); MC4R-expressing cells, MTII-stimulated cAMP, LANCE TR-FRET; inhibition, % at 6.5 µM; hit rate 0.48% among 360,000; AID 540295;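 active = inhibition above its plate's cutoff, the mean of tested wells on that plate plus 3 SD, cut at about 29% in these data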
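material = U2OS cells stably expressing human melanocortin 4 receptor (MC4R) | also added = Melanotan II challenge | dosing = single nominal compound dose of 6.5 µM | detection = TR-FRET with Eu-cAMP and labeled anti-cAMP, 671 nm | replication = singlicate | timing = compound 30 min, challenge 1 h, detection 1 h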
NTR1 ag: agonists of human neurotensin receptor NTR1; hit rate 0.17% among 330,000; NTR1-U2OS beta-arrestin-GFP spot imaging, agonist mode; activation, % at 20 µM; P30989;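 active = activation at or above 40% of the spot to cytoplasm intensity ratio, with at least 20 cells analyzed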
Tb MetRS inh: blocks T. brucei methionyl-tRNA synthetase activity; purified T. brucei MetRS, ATP depletion, Kinase-Glo luminescence; inhibition, % at 11.9 µM; hit rate 0.4% among 360,000;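 active = inhibition above a per-plate cutoff of the control wells' mean inhibition plus 3 SD, cut at about 5.5% in these data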
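Material: parasite MetRS enzyme / Replication: singlicate, one well per compound / Signal: luminescence of leftover ATP / Schedule: 2 h aminoacylation at 25 °C after 15 min preincubation / Medium: HEPES-MgCl2-KCl buffer plus DTT, spermine, BSA, pyrophosphatase / Doses: 11.9 µM single point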
TbMetRS confirm: confirmation of Trypanosoma brucei MetRS inhibitors; shares compounds with Tb MetRS inh; T. brucei MetRS enzyme, luminescence (ATP depletion); inhibition, % at 11.9 µM; hit rate 93% among 1,400; in the data active = inhibition above about 7%
Jurkat cytotox: kills Jurkat cells in T. brucei MetRS counterscreen. hit rate 12% among 1,400. Jurkat cells viability, ATP luminescence. AID 624413. inhibition, % at 8.3 µM. shares compounds with Tb MetRS inh; in the data active = inhibition above about 15%
TbMetRS FP orth: inhibits T. brucei methionyl tRNA synthetase in orthogonal FP test | hit rate 44% among 1,400 | shares compounds with Tb MetRS inh | purified T. brucei MetRS, fluorescence polarization | inhibition, % at 11.9 µM; in the data active = inhibition above about 17%
A number is an active result. Rows were chosen to be rich in hits. Some 2.4% of all compounds tested hit in one or more screens of this group.

Screening CCOC(=O)C(/C=C(\C#N)C(=O)OCC)=C(/N)N1CCN(c2ccc(Cl)cc2)CC1 returned aDG glyco act inactive, H9c2 TAG inh inactive, MC4R barr agon inactive, MC4R antagonist inactive, NTR1 ag inactive, Tb MetRS inh 40.4, TbMetRS confirm 49.4, Jurkat cytotox inactive and TbMetRS FP orth 24.2.
Screening N#Cc1ccc(CSc2nnc(Nc3ccccc3)s2)cc1 returned aDG glyco act inactive, H9c2 TAG inh inactive, MC4R barr agon inactive, MC4R antagonist inactive, NTR1 ag inactive, Tb MetRS inh 52, TbMetRS confirm 64, Jurkat cytotox inactive and TbMetRS FP orth 39.
Screening O=[N+]([O-])c1cccnc1N1CCC(c2cc(-c3ccc(Cl)cc3Cl)n[nH]2)CC1 returned aDG glyco act inactive, H9c2 TAG inh inactive, MC4R barr agon inactive, MC4R antagonist inactive, NTR1 ag inactive and Tb MetRS inh inactive.
Screening CC(=O)Nc1ccc2ccccc2c1[N+](=O)[O-] returned aDG glyco act inactive, H9c2 TAG inh inactive, MC4R barr agon inactive, MC4R antagonist inactive and Tb MetRS inh inactive.
For O=C(CN1C(=O)/C(=C2\SC(=S)N(CCS(=O)(=O)O)C2=O)c2ccccc21)Nc1cccc(Br)c1 the results were aDG glyco act inactive, MC4R barr agon inactive, MC4R antagonist inactive, Tb MetRS inh 19.2, TbMetRS confirm 19.7, Jurkat cytotox inactive and TbMetRS FP orth inactive.
`CCOC(=O)c1c(C)[nH]c(C(=O)OCC(=O)N2CCc3ccccc32)c1C` gave aDG glyco act inactive, H9c2 TAG inh inactive, MC4R barr agon inactive, MC4R antagonist inactive, NTR1 ag inactive and Tb MetRS inh inactive.
Screening Cc1cc(Br)cn2c(Cc3ccsc3)c(-c3ccc(F)cc3)nc12 returned aDG glyco act inactive and Tb MetRS inh inactive.
`COc1ccc2c(c1)C=C(CN1CCC(CO)(CCc3ccccc3)CC1)CO2` gave aDG glyco act inactive, H9c2 TAG inh inactive, MC4R barr agon inactive, MC4R antagonist inactive, NTR1 ag inactive and Tb MetRS inh inactive.
`CCCCCCN1CCN(C2CN(Cc3cn(Cc4ccc(C)cc4)nn3)S(=O)(=O)C2)CC1` (configuration not stated) gave aDG glyco act inactive and Tb MetRS inh inactive.
CNCCNC[C@H](Cc1cccc2ccccc12)NCCc1ccccc1 was read as aDG glyco act inactive, H9c2 TAG inh inactive, MC4R barr agon inactive, MC4R antagonist inactive, NTR1 ag inactive and Tb MetRS inh inactive.
COc1cc(OC)c(OC)cc1/C=N/Nc1nc2ccccc2[nH]1 was read as aDG glyco act inactive, H9c2 TAG inh inactive, MC4R barr agon inactive, MC4R antagonist inactive, NTR1 ag inactive, Tb MetRS inh 8.7, TbMetRS confirm 18.0, Jurkat cytotox inactive and TbMetRS FP orth 31.1.
For COc1ccc(CNC(=O)COC(=O)CCCOc2ccc(Cl)cc2Cl)cc1 the results were aDG glyco act inactive, MC4R barr agon inactive, MC4R antagonist inactive, NTR1 ag inactive and Tb MetRS inh inactive.
Cn1c(SCc2ccccc2)nnc1-c1c[nH]c2ccccc12 was read as aDG glyco act inactive, H9c2 TAG inh inactive, MC4R barr agon inactive, MC4R antagonist inactive, NTR1 ag inactive, Tb MetRS inh 8.3, TbMetRS confirm 19, Jurkat cytotox inactive and TbMetRS FP orth inactive.
Screening CNC(=O)COC(=O)c1ccc(Cl)c(S(N)(=O)=O)c1 returned aDG glyco act inactive, H9c2 TAG inh inactive, MC4R barr agon inactive, MC4R antagonist inactive, NTR1 ag inactive, Tb MetRS inh 6.4, TbMetRS confirm inactive, Jurkat cytotox inactive and TbMetRS FP orth inactive.
Screening Cc1ccc(C(=O)Nn2c(O)c(C=C3N=c4ccccc4=N3)sc2=S)cc1 returned aDG glyco act inactive, MC4R barr agon inactive, MC4R antagonist inactive, NTR1 ag inactive, Tb MetRS inh 7.5, TbMetRS confirm 14, Jurkat cytotox inactive and TbMetRS FP orth 18.
Screening COc1ccccc1-c1nnc(SC(C(=O)c2c[nH]c3ccccc23)c2ccccc2)n1C (configuration not stated) returned aDG glyco act inactive, MC4R barr agon inactive, MC4R antagonist inactive, NTR1 ag inactive, Tb MetRS inh 13, TbMetRS confirm 35, Jurkat cytotox inactive and TbMetRS FP orth inactive.
Screening Cc1cc(C(=O)NCC(=O)Nc2c(C)cccc2C)c2ccccc2n1 returned aDG glyco act inactive, H9c2 TAG inh inactive, MC4R barr agon inactive, MC4R antagonist inactive, NTR1 ag inactive, Tb MetRS inh 10.9, TbMetRS confirm inactive, Jurkat cytotox inactive and TbMetRS FP orth inactive.
NC(=O)c1cccc(-c2ccnc3c2CC(C(=O)Nc2ccc(Cl)cc2)O3)c1 (configuration not stated) was read as aDG glyco act inactive, H9c2 TAG inh inactive, MC4R barr agon inactive, MC4R antagonist inactive, Tb MetRS inh 52, TbMetRS confirm 70, Jurkat cytotox inactive and TbMetRS FP orth 47.
CC(=O)N1CCN(c2ncnc3sc(-c4ccccc4)cc23)CC1 was read as aDG glyco act inactive, H9c2 TAG inh inactive, MC4R barr agon inactive, MC4R antagonist inactive, NTR1 ag inactive and Tb MetRS inh inactive.
`CN(C)CCNC(=O)c1ccc(COc2ccc(Cl)cc2Cl)cc1` gave aDG glyco act inactive, H9c2 TAG inh inactive, MC4R barr agon inactive, MC4R antagonist inactive, NTR1 ag inactive, Tb MetRS inh 9.7, TbMetRS confirm 16, Jurkat cytotox 27 and TbMetRS FP orth inactive.
For COc1cc(-c2coc3c(C(=O)NCc4ccccc4)cccc23)ccc1O the results were aDG glyco act inactive, H9c2 TAG inh inactive, MC4R barr agon inactive, MC4R antagonist inactive and Tb MetRS inh inactive.
O=C(CCNC(=O)c1ccc(Br)cc1)OCc1ccccc1Cl was read as aDG glyco act inactive, H9c2 TAG inh inactive, MC4R barr agon inactive, MC4R antagonist inactive, NTR1 ag inactive, Tb MetRS inh 7.0, TbMetRS confirm 34.3, Jurkat cytotox inactive and TbMetRS FP orth 19.4.
COc1cccc(CN2CCC2(C)C(=O)Nc2cccc(Oc3ccccc3)c2)c1OC (configuration not stated) was read as aDG glyco act inactive, H9c2 TAG inh inactive, MC4R barr agon inactive, MC4R antagonist inactive and Tb MetRS inh inactive.
Clc1cccc(N/N=C(\Cc2nc3ccccc3[nH]2)c2ccccc2)c1 was read as aDG glyco act inactive, MC4R barr agon inactive, MC4R antagonist inactive, NTR1 ag inactive, Tb MetRS inh 58.9, TbMetRS confirm 89.6, Jurkat cytotox inactive and TbMetRS FP orth 98.0.
`N#Cc1c(NCCCO)nc(NCc2ccccc2)c2c1CCN(Cc1ccccc1)C2` gave aDG glyco act inactive, H9c2 TAG inh inactive, MC4R barr agon inactive, MC4R antagonist inactive, NTR1 ag inactive, Tb MetRS inh 42, TbMetRS confirm 36, Jurkat cytotox inactive and TbMetRS FP orth 19.

Screens (PubChem BioAssay)
